Assay results from ChEMBL document CHEMBL4020727, “Synthesis and biological evaluation of largazole zinc-binding group analogs” (Bioorg Med Chem, 2017).

Key:
HCT-116 = assay: Cytotoxicity against human HCT116 cells assessed as reduction in cell viability after 48 hrs by MTT assay; format: functional, cell-based; settings: HCT-116, 48 h
Procedure, shortened: (§1)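 Cells grown in DMEM with 10% FBS, 37 °C, 5% CO2; 1 × 10^4 cells per well plated and left 24 h, then exposed to a range of compound concentrations or vehicle (1% EtOH) for 48 h. Viability read by MTT.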

MDA-MB-231 = assay: Cytotoxicity against human MDA-MB-231 cells assessed as reduction in cell viability after 48 hrs by MTT assay; format: functional, cell-based; settings: MDA-MB-231, 48 h; procedure, shortened: as §1
Homo sapiens = organism: Homo sapiens; assay: Inhibition of class 1 HDAC in human MDA-MB-231 cells assessed as hyperacetylation of histone H3 (Lys9/14) measured at 8 hrs post treatment by immunoblot analysis; format: cell-based
Procedure, shortened: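 Cells in DMEM/10% FBS; 4 × 10^5 cells seeded in 60-mm dishes overnight, then treated for 8 h with 0–10 μM (final) compound or vehicle (1% EtOH). Whole-cell lysates loaded at equal protein (BCA), run on SDS-PAGE, blotted to PVDF and probed with anti-acetyl histone H3 (Lys9/14); β-actin also probed. Chemiluminescent detection.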

Histone deacetylase 1 = Histone deacetylase 1 (Homo sapiens, UniProt Q13547); assay: Inhibition of recombinant full length C-terminal His/FLAG-tagged human HDAC1 expressed in baculovirus infected Sf9 insect cells using BPS HDAC substrate 3 after 30 mins by fluorescence assay
Procedure, shortened: (§2)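 Run by a contract lab. Compound incubated with HDAC enzyme, HDAC substrate, BSA and HDAC buffer, in duplicate, at 37 °C for 30 min. Quenched with HDAC developer, then 15 min at room temperature. Percent activity = (F−Fb)/(Ft−Fb), using blank and solvent-control wells. IC50 from curve fitting.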

[1] = target: Histone deacetylase 5 (Homo sapiens) (UniProt Q9UQL6); assay: Inhibition of full length N-terminal GST-tagged human HDAC5 expressed in baculovirus infected Sf9 insect cells using BPS HDAC class 2a substrate at 10 uM after 30 mins by fluorescence assay relative to control
Procedure, shortened: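 Run by a contract lab. Compound incubated with HDAC enzyme, substrate, bovine serum albumin and HDAC buffer in duplicate for 30 min at 37 °C. Quenched with HDAC developer, 15 min at room temperature, fluorescence read at ex 360/em 460 nm. Activity taken as (F−Fb)/(Ft−Fb) against blank and solvent control wells; IC50 from curve fitting.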

[2] = target: T1, Polyamine deacetylase HDAC10 (Homo sapiens, UniProt Q969S8); assay: Inhibition of N-terminal GST-tagged/C-terminal His-tagged human HDAC10 (1 to 481 residues) expressed in baculovirus infected Sf9 insect cells using BPS HDAC substrate 3 after 30 mins by fluorescence assay
T1 sequence (Q969S8 whole entry): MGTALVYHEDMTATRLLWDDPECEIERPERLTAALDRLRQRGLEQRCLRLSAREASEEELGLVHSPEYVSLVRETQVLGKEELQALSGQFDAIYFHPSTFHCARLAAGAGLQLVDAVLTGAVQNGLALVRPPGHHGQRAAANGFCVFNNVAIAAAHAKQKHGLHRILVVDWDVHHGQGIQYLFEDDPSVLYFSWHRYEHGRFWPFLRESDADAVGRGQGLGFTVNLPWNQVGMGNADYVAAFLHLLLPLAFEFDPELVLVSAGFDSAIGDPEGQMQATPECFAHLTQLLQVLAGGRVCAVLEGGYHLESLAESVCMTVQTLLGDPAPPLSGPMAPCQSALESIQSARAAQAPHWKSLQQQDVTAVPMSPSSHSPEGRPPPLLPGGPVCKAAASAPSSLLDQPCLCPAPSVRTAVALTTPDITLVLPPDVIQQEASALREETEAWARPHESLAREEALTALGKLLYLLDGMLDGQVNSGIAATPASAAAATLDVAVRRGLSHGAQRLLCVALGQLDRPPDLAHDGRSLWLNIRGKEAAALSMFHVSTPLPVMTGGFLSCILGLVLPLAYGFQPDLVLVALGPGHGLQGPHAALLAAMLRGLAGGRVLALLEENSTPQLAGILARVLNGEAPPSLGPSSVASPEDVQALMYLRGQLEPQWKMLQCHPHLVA
Procedure, shortened: as §2, with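 “temperature. Fluorescence read at ex 360/em 460 nm.” for “temperature.”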

Chain of Histone deacetylase 5 (Homo sapiens) (Q9UQL6 whole entry): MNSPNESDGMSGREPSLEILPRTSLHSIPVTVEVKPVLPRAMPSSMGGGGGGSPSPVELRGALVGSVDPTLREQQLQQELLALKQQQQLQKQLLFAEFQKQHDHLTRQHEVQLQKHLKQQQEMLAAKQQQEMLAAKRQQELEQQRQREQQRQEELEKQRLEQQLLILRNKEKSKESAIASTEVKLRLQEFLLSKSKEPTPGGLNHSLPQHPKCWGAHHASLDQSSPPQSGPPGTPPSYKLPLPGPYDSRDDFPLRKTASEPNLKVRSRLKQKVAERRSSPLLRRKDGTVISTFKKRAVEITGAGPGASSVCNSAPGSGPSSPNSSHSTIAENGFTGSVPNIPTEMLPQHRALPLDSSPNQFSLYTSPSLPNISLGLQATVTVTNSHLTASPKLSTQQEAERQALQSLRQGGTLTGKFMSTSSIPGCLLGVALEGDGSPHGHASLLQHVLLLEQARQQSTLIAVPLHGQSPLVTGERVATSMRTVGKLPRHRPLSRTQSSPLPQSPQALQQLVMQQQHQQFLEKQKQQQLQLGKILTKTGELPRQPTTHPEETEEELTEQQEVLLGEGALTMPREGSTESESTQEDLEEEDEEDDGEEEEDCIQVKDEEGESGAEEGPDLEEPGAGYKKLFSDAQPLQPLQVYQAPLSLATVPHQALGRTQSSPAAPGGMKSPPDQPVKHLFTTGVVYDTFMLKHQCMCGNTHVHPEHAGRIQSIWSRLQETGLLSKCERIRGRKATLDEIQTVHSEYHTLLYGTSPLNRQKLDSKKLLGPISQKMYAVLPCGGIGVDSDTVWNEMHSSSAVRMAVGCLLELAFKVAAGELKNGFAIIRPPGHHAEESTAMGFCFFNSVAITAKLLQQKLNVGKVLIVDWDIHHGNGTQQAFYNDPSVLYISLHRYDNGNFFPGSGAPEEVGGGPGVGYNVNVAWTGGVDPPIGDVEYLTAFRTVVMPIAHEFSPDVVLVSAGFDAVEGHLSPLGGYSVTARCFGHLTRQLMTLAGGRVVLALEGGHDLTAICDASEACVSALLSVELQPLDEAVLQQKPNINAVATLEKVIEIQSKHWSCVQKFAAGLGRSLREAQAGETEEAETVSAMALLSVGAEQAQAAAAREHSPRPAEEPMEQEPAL
Chain of Histone deacetylase 1 (Q13547 whole entry): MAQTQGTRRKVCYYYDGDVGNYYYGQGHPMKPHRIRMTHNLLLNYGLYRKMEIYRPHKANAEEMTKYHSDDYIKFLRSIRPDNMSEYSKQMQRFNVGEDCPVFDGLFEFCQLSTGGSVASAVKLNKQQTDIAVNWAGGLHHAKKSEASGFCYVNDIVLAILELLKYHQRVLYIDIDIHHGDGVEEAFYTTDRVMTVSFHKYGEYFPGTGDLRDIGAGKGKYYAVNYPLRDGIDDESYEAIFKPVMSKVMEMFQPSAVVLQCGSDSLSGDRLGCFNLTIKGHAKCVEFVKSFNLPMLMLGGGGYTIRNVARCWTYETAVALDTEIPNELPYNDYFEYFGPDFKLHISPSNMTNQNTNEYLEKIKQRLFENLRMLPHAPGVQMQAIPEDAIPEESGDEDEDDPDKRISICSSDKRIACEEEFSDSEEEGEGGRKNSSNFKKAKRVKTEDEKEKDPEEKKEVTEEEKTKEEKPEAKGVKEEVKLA

Q: With `CC(C)[C@@H]1NC(=O)[C@]2(C)CSC(=N2)c2csc(n2)CNC(=O)C[C@@H](/C=C/CCC(=O)NO)OC1=O` as the compound, how does the IC50 (HCT-116) read?
A: 3300 nM

Q: What about the IC50 (MDA-MB-231) of the same compound?
A: 497 nM

Q: What about the inhibition (Homo sapiens) of the same compound?
A: Dose-dependent effect

Q: And the IC50 (Histone deacetylase 1)?
A: 26 nM

Q: And the inhibition [1]?
A: 21%

Q: What about the IC50 [2] of the same compound?
A: 21 nM

Q: Which results are given for `CC(C)[C@@H]1NC(=O)[C@]2(C)CSC(=N2)c2csc(n2)CNC(=O)C[C@@H](/C=C/CCSCCS)OC1=O`?
A: IC50 (HCT-116): 1500 nM; IC50 (MDA-MB-231): 480 nM; inhibition (Homo sapiens): Dose-dependent effect; IC50 (Histone deacetylase 1): 40 nM; inhibition [1]: 22%; IC50 [2]: 3.6 nM
